Bioassay records from PubChem BioAssay.
KLK5 inh: human KLK5 protease inhibitors, primary screen, biochemical, 1536-well; recombinant hK5, fluorogenic AMC substrate cleavage; inhibition, % at 5 µM; 0.59% of 210,000 active;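 active = inhibition of 40% or more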;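 note: 0% = enzyme controls without compound and 100% = no-enzyme blanks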
FXIa inh 1536: human FXIa protease inhibitors, primary screen, biochemical, 1536-well; AID 798, 2007; 0.14% of 220,000 active; Coagulation factor XI (Homo sapiens), P03951; purified FXIa, Boc-Glu-Ala-Arg-AMC fluorogenic substrate; inhibition, % at 5 µM;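 active = inhibition of at least 40%; inactive = inhibition below 40%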;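 note: fluorescence of freed AMC excited at 355 nm; 0% = enzyme without compound and 100% = no enzyme blank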
Target sequence (P03951 19-387 limits assumed): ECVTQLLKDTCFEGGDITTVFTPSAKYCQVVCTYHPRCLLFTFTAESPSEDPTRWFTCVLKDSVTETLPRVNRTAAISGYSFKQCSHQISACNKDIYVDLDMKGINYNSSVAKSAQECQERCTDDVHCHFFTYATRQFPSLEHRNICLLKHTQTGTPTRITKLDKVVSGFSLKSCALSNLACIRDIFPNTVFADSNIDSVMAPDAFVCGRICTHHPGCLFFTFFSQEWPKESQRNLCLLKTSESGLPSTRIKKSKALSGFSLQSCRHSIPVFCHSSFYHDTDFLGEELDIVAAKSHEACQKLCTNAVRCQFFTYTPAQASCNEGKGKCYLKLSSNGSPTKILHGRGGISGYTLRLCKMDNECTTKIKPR
Target sequence (P03951 388-625 limits assumed): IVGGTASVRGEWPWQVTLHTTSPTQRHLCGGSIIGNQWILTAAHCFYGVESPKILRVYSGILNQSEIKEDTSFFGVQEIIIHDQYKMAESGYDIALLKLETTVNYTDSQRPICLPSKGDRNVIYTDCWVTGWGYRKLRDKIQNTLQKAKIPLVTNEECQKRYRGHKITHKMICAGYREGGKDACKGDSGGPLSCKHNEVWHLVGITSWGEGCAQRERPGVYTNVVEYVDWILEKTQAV
FXIIa inh 1536: human FXIIa protease inhibitors, primary screen, biochemical, 1536-well | AID 800, 2007 | Coagulation factor XII (Homo sapiens), P00748 | 0.3% of 220,000 active | purified FXIIa, Boc-QGR-AMC fluorogenic substrate, 2 h | inhibition, % at 5 µM; in the data active = inhibition above about 40%;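 note: 0% = enzyme with no compound and 100% = blank without enzyme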
Calpain2 inh: inhibitors of pig calpain II, primary screen, biochemical, fluorogenic peptide substrate, 1536-well | purified calpain II, 30 min | inhibition, % at 16 µM | 0.37% of 220,000 active | AID 1236, 2008;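 active = inhibition above about 50%, limit read from the data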
Thrombin inh: human alpha-thrombin inhibitors, primary screen, counter-screen for coagulation protease inhibitor project, biochemical, 1536-well, fluorogenic AMC substrate. Prothrombin (Homo sapiens), P00734. 0.26% of 220,000 active. inhibition, % at 5 µM. Boc-VPR-AMC fluorogenic substrate cleavage;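 active = inhibition at or above 40%; inactive = inhibition below 40%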;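 note: 0% = enzyme with no compound and 100% = wells without enzyme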
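Test system: human alpha-thrombin protein / Dosing: one concentration per compound, 5 µM, with 0.2% DMSO / Medium: pH 7.5 Tris-saline with Tween 20 / Benchmarks: no-compound enzyme wells and no-enzyme blanks / Read-out basis: percent inhibition of thrombin substrate cleavage / Timing: reaction at room temperature / Measured by: fluorescence, ex 355 nm, em 460 nm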
* marks the source's active call; other numbers are inactive results. Shown are actives, neighbours in structure and some others; about 1.4% of the full set was active somewhere.

COc1cnc(SCCC(F)=C(F)F)[nH]c1=O was read as KLK5 inh 3.0, FXIa inh 1536 0.9, FXIIa inh 1536 11.2, Calpain2 inh -9.4 and Thrombin inh -2.4.
For O=C(O)c1cccc(N/C(=N\S(=O)(=O)c2ccccc2)c2ccccc2)c1 the results were KLK5 inh 7.4, FXIa inh 1536 1.8, FXIIa inh 1536 7.1, Calpain2 inh 5.2 and Thrombin inh 0.6.
Screening O=C(COC(=O)[C@H](Cc1ccccc1)NC(=O)c1ccco1)NCc1ccccc1 returned KLK5 inh -9.9, FXIa inh 1536 -5.7, FXIIa inh 1536 6.3, Calpain2 inh -27.9 and Thrombin inh 1.4.
`O=C1c2cccc3cccc(c23)C(=O)N1CCN1CCN(C(=S)Nc2ccc(Cl)cc2)CC1` gave KLK5 inh -2.5, FXIa inh 1536 20.2, FXIIa inh 1536 17.6, Calpain2 inh 53.8* and Thrombin inh -14.4.
Screening CSc1cc(C)n(-c2ccccc2)c(=S)c1C(C)=O returned KLK5 inh 46.1*, FXIa inh 1536 1.8, FXIIa inh 1536 17.8, Calpain2 inh 15.7 and Thrombin inh 20.2.
O=C(O)c1cc([N+](=O)[O-])ccc1N1CCCCC1 was read as KLK5 inh -14.5, FXIa inh 1536 7.8, FXIIa inh 1536 9.3, Calpain2 inh 32.5 and Thrombin inh -4.9.
For O=C(CN1CCC(C(=O)c2cccc(Cl)c2)CC1)Nc1ccc(C(=O)O)cc1 the results were KLK5 inh 0.1, FXIa inh 1536 -2.2, FXIIa inh 1536 0.4, Calpain2 inh -14.0 and Thrombin inh -8.1.
Cc1ccc2c(CC(=O)Nc3cccc(S(=O)(=O)N4CCOCC4)c3)coc2c1 was read as KLK5 inh -2.2, FXIa inh 1536 -2.3, FXIIa inh 1536 5.2, Calpain2 inh 50.5* and Thrombin inh 8.7.
Cc1occc1C(=O)NNC(=O)c1ccccc1Br was read as KLK5 inh 45.6*, FXIa inh 1536 16.0, FXIIa inh 1536 20.7, Calpain2 inh 21.4 and Thrombin inh 8.0.
For O=c1c(C(c2ccccc2)c2c(O)sc3ccccc3c2=O)c(O)sc2ccccc12 the results were KLK5 inh 0.5, FXIa inh 1536 -9.0, FXIIa inh 1536 3.1, Calpain2 inh 51.5* and Thrombin inh -3.9.
Screening CCOC(=O)c1cnn(-c2ncnc3sc4c(c23)CCC4)c1N returned KLK5 inh 34.3, FXIa inh 1536 14.0, FXIIa inh 1536 22.3, Calpain2 inh 4.8 and Thrombin inh 49.5*.
For Cc1ccc(S(=O)(=O)NC(=O)N2CCC(C)CC2)cc1 the results were KLK5 inh 39.4, FXIa inh 1536 3.6, FXIIa inh 1536 22.4, Calpain2 inh 11.3 and Thrombin inh 50.1*.
Clc1ccc(CON/C=N/c2ncnc3sccc23)cc1 was read as KLK5 inh 77.5*, FXIa inh 1536 8.1, FXIIa inh 1536 13.1, Calpain2 inh 15.1 and Thrombin inh 24.4.
`O=C(Nc1ccc(OC(=O)c2ccccc2)c(-c2nc3ccccc3s2)c1)c1ccccc1` gave KLK5 inh -16.2, FXIa inh 1536 3.9, FXIIa inh 1536 13.7, Calpain2 inh 63.8* and Thrombin inh 1.4.
`CCN(CC)c1ccc(CNCc2cccs2)cc1` gave KLK5 inh -5.2, FXIa inh 1536 -3.6, FXIIa inh 1536 2.1, Calpain2 inh 14.6 and Thrombin inh -6.4.
O=C(CCCCCN1C(=O)c2ccccc2C1=O)Nc1ccc(S(=O)(=O)N2CCCCC2)cc1 was read as KLK5 inh -1.1, FXIa inh 1536 4.4, FXIIa inh 1536 19.2, Calpain2 inh 53.4* and Thrombin inh 4.3.
For CC(=O)n1nc(-c2ccccc2)nc1NCc1cccs1 the results were KLK5 inh -2.6, FXIa inh 1536 -4.5, FXIIa inh 1536 2.6, Calpain2 inh -6.2 and Thrombin inh 97.0*.
For O=[N+]([O-])c1ccc(Nc2ccc(F)cc2)nc1 the results were KLK5 inh 55.2*, FXIa inh 1536 1.1, FXIIa inh 1536 7.0, Calpain2 inh 17.8 and Thrombin inh 23.3.
For Oc1ccc(/C=N/N(Cc2ccccc2)c2ccccc2)c(O)c1O the results were KLK5 inh 127.5*, FXIa inh 1536 29.0, FXIIa inh 1536 26.6, Calpain2 inh -74.7 and Thrombin inh 28.0.
`CCCS(=O)(=O)c1c(S(=O)(=O)CCC)c2c(C)cccn2c1C(=O)N/N=C/c1cc(O)cc(O)c1` gave KLK5 inh -1.1, FXIa inh 1536 3.5, FXIIa inh 1536 6.3, Calpain2 inh 7.8 and Thrombin inh 1.8.
Screening COc1ccc(/C=C/C(=O)NCC(=O)N/N=C(\C)Cc2ccccc2)cc1 returned KLK5 inh 3.9, FXIa inh 1536 4.2, FXIIa inh 1536 9.8, Calpain2 inh 5.0 and Thrombin inh 3.0.
For O=C1Nc2ccc(NS(=O)(=O)c3cccs3)c3cccc1c23 the results were KLK5 inh -22.2, FXIa inh 1536 3.5, FXIIa inh 1536 19.6, Calpain2 inh -0.6 and Thrombin inh 4.4.
For C=C(C)CC(c1ccccc1)N(C(C)=O)c1ccco1 (configuration not stated) the results were KLK5 inh -10.1, FXIa inh 1536 -5.1, FXIIa inh 1536 -2.0, Calpain2 inh -16.1 and Thrombin inh -2.0.
CN1CCN(C2=CC3=CC(=C(C#N)C#N)CCC3CC2)CC1 (configuration not stated) was read as KLK5 inh 4.1, FXIa inh 1536 0.2, FXIIa inh 1536 11.3, Calpain2 inh 46.1 and Thrombin inh 5.4.
For Cc1cccc(N=C2NC(=O)/C(=C\c3cccs3)S2)c1 the results were KLK5 inh -4.0, FXIa inh 1536 6.2, FXIIa inh 1536 7.4, Calpain2 inh 16.9 and Thrombin inh -3.3.
For CCCC(c1nnnn1C(C)(C)C)N1CCN(C(=O)c2ccco2)CC1 (configuration not stated) the results were KLK5 inh 1.5, FXIa inh 1536 -1.9, FXIIa inh 1536 6.3, Calpain2 inh 0.3 and Thrombin inh -2.9.
Screening Cc1[nH]c2ccccc2c1CCN(Cc1cccnc1)C(=S)Nc1cccc(F)c1 returned KLK5 inh -1.6, FXIa inh 1536 -1.4, FXIIa inh 1536 10.8, Calpain2 inh 60.7* and Thrombin inh -4.7.
Screening N#CC1=C(N)NC(SCc2ccc(Br)cc2)=C(C#N)C12CCCCC2 returned KLK5 inh -8.8, FXIa inh 1536 10.7, FXIIa inh 1536 16.1, Calpain2 inh 23.7 and Thrombin inh 2.8.
Screening Nc1ccc(O)c2c1C(=O)c1ccccc1C2=O returned KLK5 inh -27.7, FXIa inh 1536 11.9, FXIIa inh 1536 0.1, Calpain2 inh -13.7 and Thrombin inh 3.1.
